Results published in ChEMBL document CHEMBL3399923, “Design and synthesis of new bioisosteres of spirooxindoles (MI-63/219) as anti-breast cancer agents” (Bioorg Med Chem, 2015).
The source made the active and inactive calls. The rule behind the calls is not given here.

Columns and labels:
MDA-MB-231 = assay: Cytotoxicity against human MDA-MB-231 cells after 48 hrs by MTT assay; type: functional, cell-based; details: MDA-MB-231, 48 h
Summary of the method: (§1)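 MTT viability screen for cytotoxicity across the breast cancer and normal kidney epithelial lines; IC50 reported in µM.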

MCF7 [1] = assay: Cytotoxicity against human MCF7 cells after 48 hrs by MTT assay; type: functional, cell-based; details: MCF7, 48 h; summary of the method: as §1
HEK293 = assay: Cytotoxicity against human HEK293 cells after 48 hrs by MTT assay; type: cell-based; details: HEK293, 48 h; summary of the method: as §1
Vero = assay: Cytotoxicity against African green monkey Vero cells after 48 hrs by MTT assay; type: cell-based; details: Chlorocebus sabaeus; summary of the method: as §1
MCF7 [2] = assay: Increase in p53 mRNA expression in human MCF7 cells at 2.5 to 7.5 uM by RT-PCR analysis; type: functional, cell-based
Summary of the method: (§2)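 p53 and MDM2 mRNA were measured by real-time quantitative PCR in vehicle- versus compound-treated MCF-7 or primary breast cancer cells. Data are the mean of three separate experiments with SEM, compared with control.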

MCF7 [3] = assay: Increase in MDM2 mRNA expression in human MCF7 cells at 2.5 to 7.5 uM by RT-PCR analysis; type: functional, cell-based; summary of the method: as §2
MCF7 [4] = assay: Increase in p53 protein expression in human MCF7 cells; type: functional, cell-based
MCF7 [5] = assay: Increase in MDM2 protein expression in human MCF7 cells; type: functional, cell-based
MCF7 [6] = assay: Increase in p53 […] in human MCF7 cells assessed as increase in p21 promoter activity after 18 hrs by luciferase reporter gene assay; type: functional, cell-based
MCF7 [7] = assay: Increase in p21 mRNA expression in human MCF7 cells at 5 to 7.5 uM by RT-PCR analysis; type: functional, cell-based
Summary of the method: (§3)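 Real-time quantitative PCR of p21, cyclin D1, A1, B1 and E1 mRNA in treated MCF-7 cells. Mean with SEM, n = 3, compared with control.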

MCF7 [8] = assay: Increase in p21 protein expression in human MCF7 cells at 7.5 uM by immunoblotting analysis relative to control; type: functional
Summary of the method: (§4)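 Western blot of cell-cycle regulatory proteins (p21, cyclin D1, phospho-Rb) in MCF-7 or primary breast cancer cells. Densitometric quantitation is given as fold change versus control; mean with SEM, n = 3.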

[9] = Increase in p21 protein expression in human primary breast adenocarcinoma cells at 7.5 uM by immunoblotting analysis relative to control; type: functional; summary of the method: as §4
MCF7 [10] = assay: Increase in p21 protein expression in human MCF7 cells assessed as reduction in cyclin D1 expression at 2.5 to 7.5 uM by immunoblotting analysis; type: functional, cell-based; summary of the method: as §4
Homo sapiens [11] = organism: Homo sapiens; assay: Increase in p21 protein expression in human primary breast adenocarcinoma cells assessed as reduction in cyclin D1 expression at 2.5 to 7.5 uM by immunoblotting analysis; type: functional; summary of the method: as §4
MCF7 [12] = assay: Increase in p21 protein expression in human MCF7 cells assessed as reduction in Rb phosphorylation at 2.5 to 7.5 uM by immunoblotting analysis; type: functional, cell-based; summary of the method: as §4
Homo sapiens [13] = organism: Homo sapiens; assay: Increase in p21 protein expression in human primary breast adenocarcinoma cells assessed as reduction in Rb phosphorylation at 2.5 to 7.5 uM by immunoblotting analysis; type: functional; summary of the method: as §4
MCF7 [14] = assay: Cell cycle arrest in human MCF7 cells assessed as accumulation at G1 phase at 7.5 uM after 48 hrs by propidium iodide staining-based flow cytometry (reference value: 60%); type: functional
Summary of the method: (§5)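 Cells were exposed to 7.5µM, then stained with propidium iodide and analysed by flow cytometry for the percentage of cells in each cell-cycle phase. Mean with SEM is from three independent experiments, compared with control.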

[15] = Cell cycle arrest in human primary breast adenocarcinoma cells assessed as accumulation at G1 phase at 7.5 uM after 48 hrs by propidium iodide staining-based flow cytometry (reference value: 60%); type: functional; summary of the method: as §5
MCF7 [16] = assay: Cell cycle arrest at G1/S phase in human MCF7 cells assessed as reduction in cyclin D1 mRNA expression at 2.5 to 7.5 uM after 48 hrs by RT-PCR analysis; type: functional, cell-based; summary of the method: as §3
MCF7 [17] = assay: Cell cycle arrest at G1/S phase in human MCF7 cells assessed as reduction in cyclin E1 mRNA expression at 2.5 to 7.5 uM after 48 hrs by RT-PCR analysis; type: functional, cell-based; summary of the method: as §3
MCF7 [18] = assay: Cell cycle arrest at G1/S phase in human MCF7 cells assessed as reduction in cyclin A1 mRNA expression at 2.5 to 7.5 uM after 48 hrs by RT-PCR analysis; type: functional, cell-based; summary of the method: as §3
MCF7 [19] = assay: Cell cycle arrest at G2/M phase in human MCF7 cells assessed as reduction in cyclin B1 mRNA expression at 2.5 to 7.5 uM after 48 hrs by RT-PCR analysis; type: functional, cell-based; summary of the method: as §3
MCF7 [20] = assay: Antitumor activity against human MCF7 cells xenografted in nude mouse assessed as reduction in tumor volume at 20 mg/kg, po administered for 14 days relative to vehicle-treated control; type: functional; parameters: scale not given: the % may be the effect or the level left
Summary of the method: (§6)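 MCF-7 xenograft tumors were induced in athymic nude mice and dosed at 20 mg/kg body weight/day for 14 days, alongside a vehicle-treated group. Tumor volume, average tumor size and body weight were tracked. Liver, lungs, spleen, uterus and kidney were examined histomorphologically against vehicle.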

MCF7 [21] = assay: Antitumor activity against human MCF7 cells xenografted in nude mouse assessed as reduction in tumor size at 20 mg/kg, po administered for 14 days relative to vehicle-treated control; type: functional; parameters: scale not given: the % may be the effect or the level left; summary of the method: as §6
Mus musculus [22] = assay: Toxicity in nude mouse xenografted with human MCF7 cells assessed as change in body weight at 20 mg/kg, po administered for 14 days relative to vehicle-treated control; type: organism-based; parameters: dose 20 mg/kg, route oral; details: in vivo, 336 h; summary of the method: as §6
Mus musculus [23] = assay: Toxicity in nude mouse xenografted with human MCF7 cells assessed as change in liver at 20 mg/kg, po administered for 14 days by histomorphology relative to vehicle-treated control; type: organism-based; parameters: dose 20 mg/kg, route oral; details: in vivo, 336 h; summary of the method: as §6
Mus musculus [24] = assay: Toxicity in nude mouse xenografted with human MCF7 cells assessed as change in lungs at 20 mg/kg, po administered for 14 days by histomorphology relative to vehicle-treated control; type: organism-based; parameters: dose 20 mg/kg, route oral; details: in vivo, 336 h; summary of the method: as §6
Mus musculus [25] = assay: Toxicity in nude mouse xenografted with human MCF7 cells assessed as change in spleen at 20 mg/kg, po administered for 14 days by histomorphology relative to vehicle-treated control; type: organism-based; parameters: dose 20 mg/kg, route oral; details: in vivo, 336 h; summary of the method: as §6
Mus musculus [26] = assay: Toxicity in nude mouse xenografted with human MCF7 cells assessed as change in uterus at 20 mg/kg, po administered for 14 days by histomorphology relative to vehicle-treated control; type: organism-based; parameters: dose 20 mg/kg, route oral; details: in vivo, 336 h; summary of the method: as §6
Mus musculus [27] = assay: Toxicity in nude mouse xenografted with human MCF7 cells assessed as change in kidney at 20 mg/kg, po administered for 14 days by histomorphology relative to vehicle-treated control; type: organism-based; parameters: dose 20 mg/kg, route oral; details: in vivo, 336 h; summary of the method: as §6
Mus musculus [28] = assay: Antitumor activity against human MCF7 cells xenografted in nude mouse assessed as increase in p21 protein expression at 20 mg/kg, po administered for 14 days by Western blotting analysis; type: functional, organism-based; parameters: dose 20 mg/kg
Mus musculus [29] = assay: Antitumor activity against human MCF7 cells xenografted in nude mouse assessed as reduction in cyclin D1 protein expression at 20 mg/kg, po administered for 14 days by Western blotting analysis; type: functional, organism-based; parameters: dose 20 mg/kg
Mus musculus [30] = assay: Antitumor activity against human MCF7 cells xenografted in nude mouse assessed as reduction in phosphorylated Rb level at 20 mg/kg, po administered for 14 days by Western blotting analysis; type: functional, organism-based; parameters: dose 20 mg/kg
Homo sapiens [31] = organism: Homo sapiens; assay: Increase in p53 mRNA expression in human primary breast adenocarcinoma cells at 2.5 to 7.5 uM by RT-PCR analysis; type: functional; summary of the method: as §2
Homo sapiens [32] = organism: Homo sapiens; assay: Increase in MDM2 mRNA expression in human primary breast adenocarcinoma cells at 2.5 to 7.5 uM by RT-PCR analysis; type: functional; summary of the method: as §2
Homo sapiens [33] = organism: Homo sapiens; assay: Increase in p53 protein expression in human primary breast adenocarcinoma cells; type: functional
Homo sapiens [34] = organism: Homo sapiens; assay: Increase in MDM2 protein expression in human primary breast adenocarcinoma cells; type: functional

COc1ccc(C2=N[C@@H](c3ccc(Cl)cc3)[C@@H](c3ccc(Cl)cc3)N2C(=O)N2CCNC(=O)C2)c(OC(C)C)c1 [NUTLIN-3]
IC50 (MDA-MB-231): 23.5 µM | IC50 (MCF7 [1]): 11.6 µM | IC50 (HEK293): > 50 µM | IC50 (Vero): > 50 µM

CC/C(=C(\c1ccc(O)cc1)c1ccc(OCCN(C)C)cc1)c1ccccc1
IC50 (MCF7 [1]): 13.6 µM | IC50 (HEK293): > 50 µM | IC50 (Vero): > 50 µM

CC(CN(C)C)Oc1ccc(C(=O)C2[C@H](c3ccccc3)[C@@H](c3ccccc3)NC23C(=O)Nc2ccccc23)cc1 (stereo partly drawn)
IC50 (MDA-MB-231): > 50 µM | IC50 (MCF7 [1]): 20.5 µM | IC50 (HEK293): > 50 µM | IC50 (Vero): > 50 µM

O=C(c1ccc(OCCN2CCCCC2)cc1)C1[C@H](c2ccccc2)[C@@H](c2ccccc2)NC12C(=O)Nc1ccc([N+](=O)[O-])cc12 (stereo partly drawn)
IC50 (MDA-MB-231): 13.5 µM | IC50 (MCF7 [1]): 15.2 µM | IC50 (HEK293): 18.8 µM | IC50 (Vero): 22.4 µM

O=C(c1ccc(OCCN2CCCCC2)cc1)C1[C@H](c2ccccc2)[C@@H](c2ccccc2)NC12C(=O)Nc1ccc(Cl)cc12 (stereo partly drawn)
IC50 (MDA-MB-231): 3.7 µM | IC50 (MCF7 [1]): 6.5 µM | IC50 (HEK293): > 50 µM | IC50 (Vero): > 50 µM | Activity (MCF7 [2]): Active | Activity (MCF7 [3]): Active | Activity (MCF7 [4]): Active | Activity (MCF7 [5]): Active | Activity (MCF7 [6]): Dose-dependent effect | Activity (MCF7 [7]): Active | Ratio (MCF7 [8]): 2.5 | Ratio [9]: 2.5 | Activity (MCF7 [10]): Active | Activity (Homo sapiens [11]): Active | Activity (MCF7 [12]): Active | Activity (Homo sapiens [13]): Active | Activity (MCF7 [14]): 90% | Activity [15]: 90% | Activity (MCF7 [16]): Active | Activity (MCF7 [17]): Active | Activity (MCF7 [18]): Active | Activity (MCF7 [19]): inactive | Activity (MCF7 [20]): 66% | Activity (MCF7 [21]): 66% | Activity (Mus musculus [22]): Non-toxic | Activity (Mus musculus [23]): Non-toxic | Activity (Mus musculus [24]): Non-toxic | Activity (Mus musculus [25]): Non-toxic | Activity (Mus musculus [26]): Non-toxic | Activity (Mus musculus [27]): Non-toxic | Activity (Mus musculus [28]): Active | Activity (Mus musculus [29]): Active | Activity (Mus musculus [30]): Active | Activity (Homo sapiens [31]): Active | Activity (Homo sapiens [32]): Active | Activity (Homo sapiens [33]): Active | Activity (Homo sapiens [34]): Active

O=C(c1ccc([N+](=O)[O-])cc1)C1[C@H](c2ccccc2)[C@@H](c2ccccc2)NC12C(=O)Nc1ccccc12 (stereo partly drawn)
IC50 (MDA-MB-231): 29.5 µM | IC50 (MCF7 [1]): 15.5 µM | IC50 (HEK293): 21.4 µM | IC50 (Vero): > 50 µM

O=C(c1ccc(OCCN2CCCCC2)cc1)C1[C@H](c2ccccc2)[C@@H](c2ccccc2)NC12C(=O)Nc1ccccc12 (stereo partly drawn)
IC50 (MDA-MB-231): 28.2 µM | IC50 (MCF7 [1]): 13.9 µM | IC50 (HEK293): 30.8 µM | IC50 (Vero): 32.4 µM

O=C(c1ccccc1)C1[C@H](c2ccc(O)cc2)[C@@H](c2ccccc2)NC12C(=O)Nc1ccccc12 (stereo partly drawn)
IC50 (MDA-MB-231): 37.3 µM | IC50 (MCF7 [1]): 36.3 µM | IC50 (HEK293): > 50 µM | IC50 (Vero): > 50 µM

CCN1C(=O)C2(N[C@H](c3ccccc3)[C@@H](c3ccccc3)C2C(=O)c2ccc(OCCN3CCOCC3)cc2)c2ccccc21 (stereo partly drawn)
IC50 (MDA-MB-231): > 50 µM | IC50 (MCF7 [1]): > 50 µM | IC50 (HEK293): > 50 µM | IC50 (Vero): > 50 µM
